Experimental findings from the RNAGym collection of RNA variant scans (doi:10.1002/anie.201605470) are described below.

B1: Osa-1-4 twister ribozyme (parent)
chain: CCGCCUAACACUGCCAAUGCCGGUCCCAAGCCCGGAUAAAAGUGGAGGGGGCGG

Variants of B1 are the subject of the data set. The data set can be described thus: self-cleavage, relative activity (ratio to wild type); higher = more cleavage; co-transcriptional. A digest of the protocol:
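For each read, cleavage status was taken from whether upstream sequence was present. The reads came from an Oryza sativa twister ribozyme of 54 nucleotides, whose DNA template was synthesised with 97 % wild-type base and 1 % of each other base at the 48 positions downstream of the cleavage site. The template was transcribed in vitro at 37 °C for 2 h with co-transcriptional self-cleavage, and the RNA was reverse-transcribed using a template-switching oligonucleotide, PCR-amplified and deep-sequenced. Relative activity is the fraction cleaved normalised to wild type.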
As to CCGCCUAACACUGCCAACGCCGGCCCCAAGCCCGGAUAAAAGUGGAGGGGGCGG [U18C U24C], the self-cleavage came to 0.24. On to CCGCCUAACACUGCCAAUACCGGUCCCAAGCCCGGAUAAAAGUGGAGCGGGCGG [G19A G48C], for which the self-cleavage came out at 0.06. To CCGCCUAACACUGCCAAUACCGGUCCCAAGCCCGGAUAAAAGUGGAGUGGGCGG [G19A G48U] belongs 0.06; to CCGCCUAACACUGCCAAUACCGGUCCCAAGCCCGGAUAAAAGUGGAGAGGGCGG [G19A G48A], 0.06; to CCGCCUAACACUGCCAAUACCGGUCCCAAGCCCGGAUAAAAGUGGAAGGGGCGG [G19A G47A], 0.08.

Consider CCGCCUAACACUGCCAAUACCGGUCCCAAGCCCGGAUAAAAGUGGACGGGGCGG [G19A G47C], for which the self-cleavage was determined as 0.08.

As to CCGCCUAACACUGCCAAUACCGGUCCCAAGCCCGGAUAAAAGUGGAUGGGGCGG [G19A G47U], the self-cleavage worked out at 0.07. With CCGCCUAACACUGCCAAUACCGGUCCCAAGCCCGAAUAAAAGUGGAGGGGGCGG [G19A G35A], the self-cleavage turned out to be 0.83.

Consider CCGCCUAACACUGCCAAUACCGGUCCCAAGCCCGCAUAAAAGUGGAGGGGGCGG [G19A G35C], for which the self-cleavage turned out to be 0.68. On to CCGCCUAACACUGCCAAUACCGGUCCCAAGCCCGUAUAAAAGUGGAGGGGGCGG [G19A G35U], for which the self-cleavage is 0.2. Regarding CCGCCUAACACUGCCAAUACCGGUCCCAAGCCCAGAUAAAAGUGGAGGGGGCGG [G19A G34A], the self-cleavage stood at 0.61. The same measure for CCGCCUAACACUGCCAAUACCGGUCCCAAGCCCUGAUAAAAGUGGAGGGGGCGG [G19A G34U]: 0.39; for CCGCCUAACACUGCCAAUACCGGUCCCAAGCCCCGAUAAAAGUGGAGGGGGCGG [G19A G34C]: 0.25; for CCGCCUAACACUGCCAUCGCCGGUCCCAAGCCCGGAUAAAAGUGGAGGGGGCGG [A17U U18C]: 0.9. Take CCGCCUAACACUGCCAUGGCCGGUCCCAAGCCCGGAUAAAAGUGGAGGGGGCGG [A17U U18G]: the self-cleavage came to 0.87.

Turning to CCGCCUAACACUGCCAUAGCCGGUCCCAAGCCCGGAUAAAAGUGGAGGGGGCGG [A17U U18A], the self-cleavage is 0.89. For CCGCCUAACACUGCCAACGCCGGUCCCAAGCCCGGAUAAAAGAGGAGGGGGCGG [U18C U43A], the self-cleavage turned out to be 0.65. Consider CCGCCUAACACUGCCAACGCCGGUCCCAAGCCCGGAUAAAAGCGGAGGGGGCGG [U18C U43C], for which the self-cleavage is 0.35. For the variant CCGCCUAACACUGCCAACGCCGGUCCCAAGCCCGGAUAAAAGGGGAGGGGGCGG [U18C U43G], the self-cleavage came to 0.3. To CCGCCUAACACUGCCAAUACCGGUCCCAAGCCCGGAUAAAAAUGGAGGGGGCGG [G19A G42A] belongs 0.1; to CCGCCUAACACUGCCAAUACCGGUCCCAAGCCCGGAUAAAACUGGAGGGGGCGG [G19A G42C], 0.09. In the case of CCGCCUAACACUGCCAAUACCGGUCCCAAGCCCGGAUAAAAUUGGAGGGGGCGG [G19A G42U], the self-cleavage is 0.06. As for CCGCCUAACACUGCCAAUACCGGUCCCAAGCCCGGAUAAAAGUGGAGGGGGCGC [G19A G54C], the self-cleavage is 0.24. Take CCGCCUAACACUGCCAAUACCGGUCCCAAGCCCGGAUAAAAGUGGAGGGGGCGU [G19A G54U]: the self-cleavage turned out to be 0.65. Regarding CCGCCUAACACUGCCAAUACCGGUCCCAAGCCCGGAUAAAAGUGGAGGGGGCGA [G19A G54A], the self-cleavage turned out to be 0.31. As for CCGCCUAACACAGCCAUUGCCGGUCCCAAGCCCGGAUAAAAGUGGAGGGGGCGG [A17U U12A], the self-cleavage was determined as 0.94.

As to CCGCCUAACACCGCCAUUGCCGGUCCCAAGCCCGGAUAAAAGUGGAGGGGGCGG [A17U U12C], the self-cleavage turned out to be 0.58.

On to CCGCCUAACACGGCCAUUGCCGGUCCCAAGCCCGGAUAAAAGUGGAGGGGGCGG [A17U U12G], for which the self-cleavage is 0.44. Consider CCGCCUAACACUGCCAAUACCGAUCCCAAGCCCGGAUAAAAGUGGAGGGGGCGG [G19A G23A], for which the self-cleavage worked out at 0.12. Take CCGCCUAACACUGCCAAUACCGUUCCCAAGCCCGGAUAAAAGUGGAGGGGGCGG [G19A G23U]: the self-cleavage is 0.05. In the case of CCGCCUAACACUGCCAAUACCGCUCCCAAGCCCGGAUAAAAGUGGAGGGGGCGG [G19A G23C], the self-cleavage came to 0.06. Turning to CCGCCUAACACUGCCAAGGCCGGCCCCAAGCCCGGAUAAAAGUGGAGGGGGCGG [U18G U24C], the self-cleavage worked out at 0.38. With CCGCCUAACACUGCCAAGGCCGGACCCAAGCCCGGAUAAAAGUGGAGGGGGCGG [U18G U24A], the self-cleavage is 0.53. Consider CCGCCUAACACUGCCAAGGCCGGGCCCAAGCCCGGAUAAAAGUGGAGGGGGCGG [U18G U24G], for which the self-cleavage was determined as 0.05. Regarding CCGCCUAACACUGCCAAAGCCGGUCCCAAGCCCGGAAAAAAGUGGAGGGGGCGG [U18A U37A], the self-cleavage was 0.63.

For the variant CCGCCUAACACUGCCAAAGCCGGUCCCAAGCCCGGACAAAAGUGGAGGGGGCGG [U18A U37C], the self-cleavage was determined as 0.98. In the case of CCGCCUAACACUGCCAAAGCCGGUCCCAAGCCCGGAGAAAAGUGGAGGGGGCGG [U18A U37G], the self-cleavage came out at 0.93. In the case of CCGCCUAACACUGCCAUUGCCGGUCCCAAGCCCGGAAAAAAGUGGAGGGGGCGG [A17U U37A], the self-cleavage was 0.73. To CCGCCUAACACUGCCAUUGCCGGUCCCAAGCCCGGACAAAAGUGGAGGGGGCGG [A17U U37C] belongs 1.06; to CCGCCUAACACUGCCAUUGCCGGUCCCAAGCCCGGAGAAAAGUGGAGGGGGCGG [A17U U37G], 1.01. For CCGCCUAACACUGCCAAUACCGGUCCCAAGCCCGGAUAAAAGUUGAGGGGGCGG [G19A G44U], the self-cleavage was 0.4. CCGCCUAACACUGCCAAUACCGGUCCCAAGCCCGGAUAAAAGUCGAGGGGGCGG [G19A G44C]: the self-cleavage came out at 0.72.

Turning to CCGCCUAACACUGCCAAUACCGGUCCCAAGCCCGGAUAAAAGUAGAGGGGGCGG [G19A G44A], the self-cleavage worked out at 0.23. For CCGCCUAACACUGCCAUUGCCGGACCCAAGCCCGGAUAAAAGUGGAGGGGGCGG [A17U U24A], the self-cleavage stood at 0.3. With CCGCCUAACACUGCCAUUGCCGGGCCCAAGCCCGGAUAAAAGUGGAGGGGGCGG [A17U U24G], the self-cleavage worked out at 0.03.

Turning to CCGCCUAACACUGCCAUUGCCGGCCCCAAGCCCGGAUAAAAGUGGAGGGGGCGG [A17U U24C], the self-cleavage amounted to 0.44. CCGCCUAACACUGCCAAGGCCGGUCCCAAGCCCGGACAAAAGUGGAGGGGGCGG [U18G U37C]: the self-cleavage was found to be 0.86.

In the case of CCGCCUAACACUGCCAAGGCCGGUCCCAAGCCCGGAAAAAAGUGGAGGGGGCGG [U18G U37A], the self-cleavage stood at 0.59. For the variant CCGCCUAACACUGCCAAGGCCGGUCCCAAGCCCGGAGAAAAGUGGAGGGGGCGG [U18G U37G], the self-cleavage came out at 0.85.
